Source: ChEMBL document CHEMBL5724801, “EUbOPEN Chemogenomics Library - Multiplex” (2024)
“And” between values parts separate entries of the source, which are not always exact repeats. Equal values may be shown once.

System: HEK-293T
Test: Multiplex assay against HEK293T
Format: toxicity, cell-based
Details: human
Summary of the method: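 With compound added, live cells were imaged on a CQ1 microscope at 37°C and 5% CO2; staining with Hoechst33342, BioTracker Green Microtubule Cytoskeleton Dye, MitoTracker Red and Annexin V Alexa Fluor 680 had been done at seeding. The CellPathfinder machine-learning gating scheme split cells into Hoechst high-intensity objects or normal cells, normal cells into healthy, pyknosed or fragmented nuclei, and pyknosed cells into mitotic or apoptotic. The tubulin, mitochondrial-mass and membrane-permeability phenotypes are per cents of healthy-nucleus cells.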

[1] = 12 h, 1 µM, compound concentration 1 uM
[2] = 12 h, 10 µM, compound concentration 10 uM
[3] = 24 h, 1 µM, compound concentration 1 uM
[4] = 24 h, 10 µM, compound concentration 10 uM
[5] = 48 h, 1 µM, compound concentration 1 uM
[6] = 48 h, 10 µM, compound concentration 10 uM

SMILES: COCCNc1cc(NC(=O)N2CCCc3cc(CN4CCOCC4=O)c(C=O)nc32)ncc1C#N
- Population Apoptotic (%) [1]: 8.39% and 10.83%
- Population Fragmented Nuclei (%) [1]: 1.89% and 2%
- Population Hoechst High Intensity Objects (%) [1]: 0% and 0.66%
- Population Membrane Permeable-Phenotype (%) [1]: 0.45% and 0%
- Population Mitochondria Different-Phenotype (%) [1]: 40% and 29.63%
- Population Mitotic Cells (%) [1]: 91.61% and 89.17%
- Population Normal (%) [1]: 100% and 99.34%
- Population Pyknosed Nuclei (%) [1]: 38.65% and 80%
- Total Cell Count [1]: 370 and 151
- Population Apoptotic (%) [2]: 13.28% and 9.24%
- Population Fragmented Nuclei (%) [2]: 3.21% and 5.33%
- Population Hoechst High Intensity Objects (%) [2]: 0.71% and 0%
- Population Membrane Permeable-Phenotype (%) [2]: 0.7% and 4.35%
- Population Mitochondria Different-Phenotype (%) [2]: 34.27% and 17.39%
- Population Mitotic Cells (%) [2]: 86.72% and 90.76%
- Population Normal (%) [2]: 99.29% and 100%
- Population Pyknosed Nuclei (%) [2]: 45.71% and 79.33%
- Population Tubulin-Different-Phenotype (%) [2]: 22.38% and 30.43%
- Total Cell Count [2]: 282 and 150
- Population Apoptotic (%) [3]: 12.59% and 11.28%
- Population Fragmented Nuclei (%) [3]: 1.33% and 4.05%
- Population Hoechst High Intensity Objects (%) [3]: 0%
- Population Membrane Permeable-Phenotype (%) [3]: 1.6% and 0%
- Population Mitochondria Different-Phenotype (%) [3]: 19.15% and 9.09%
- Population Mitotic Cells (%) [3]: 87.41% and 88.72%
- Population Normal (%) [3]: 100%
- Population Pyknosed Nuclei (%) [3]: 27.19% and 76.88%
- Population Apoptotic (%) [4]: 27.05% and 20.97%
- Population Fragmented Nuclei (%) [4]: 2.91% and 3.95%
- Population Healthy Nuclei (%) [4]: 67.48% and 25.99%
- Population Hoechst High Intensity Objects (%) [4]: 0.24% and 0%
- Population Membrane Permeable-Phenotype (%) [4]: 1.44% and 0%
- Population Mitochondria Different-Phenotype (%) [4]: 24.82% and 19.57%
- Population Mitotic Cells (%) [4]: 72.95% and 79.03%
- Population Normal (%) [4]: 99.76% and 100%
- Population Pyknosed Nuclei (%) [4]: 29.61% and 70.06%
- Population Tubulin-Different-Phenotype (%) [4]: 39.21% and 21.74%
- Total Cell Count [4]: 413 and 177
- Population Apoptotic (%) [5]: 7.19% and 11.39%
- Population Fragmented Nuclei (%) [5]: 2.68% and 2.4%
- Population Healthy Nuclei (%) [5]: 85.58% and 59.62%
- Population Hoechst High Intensity Objects (%) [5]: 0%
- Population Membrane Permeable-Phenotype (%) [5]: 6% and 3.23%
- Population Mitochondria Different-Phenotype (%) [5]: 14.96% and 30.65%
- Population Mitotic Cells (%) [5]: 92.81% and 88.61%
- Population Normal (%) [5]: 100%
- Population Apoptotic (%) [6]: 11.67% and 18.75%
- Population Fragmented Nuclei (%) [6]: 2.84% and 5.15%
- Population Healthy Nuclei (%) [6]: 81.65% and 53.65%
- Population Hoechst High Intensity Objects (%) [6]: 0%
- Population Membrane Permeable-Phenotype (%) [6]: 4.91% and 4%
- Population Mitochondria Different-Phenotype (%) [6]: 35.13% and 34.4%
- Population Mitotic Cells (%) [6]: 88.33% and 81.25%
- Population Normal (%) [6]: 100%
- Population Pyknosed Nuclei (%) [6]: 15.5% and 41.2%

SMILES: CC(C)C[C@H](NC(=O)c1cc2ccccc2s1)C(=O)N1CCN(C(=O)[C@H](CO)NS(=O)(=O)c2ccc(Cl)cc2Cl)CC1
- Population Apoptotic (%) [1]: 10.07% and 13.45%
- Population Fragmented Nuclei (%) [1]: 3.47% and 8.64%
- Population Healthy Nuclei (%) [1]: 52.68% and 17.9%
- Population Hoechst High Intensity Objects (%) [1]: 0.31% and 0%
- Population Membrane Permeable-Phenotype (%) [1]: 1.8% and 0%
- Population Mitochondria Different-Phenotype (%) [1]: 37.13% and 31.03%
- Population Mitotic Cells (%) [1]: 89.93% and 86.55%
- Population Normal (%) [1]: 99.69% and 100%
- Population Pyknosed Nuclei (%) [1]: 43.85% and 73.46%
- Population Tubulin-Different-Phenotype (%) [1]: 16.17% and 48.28%
- Total Cell Count [1]: 318 and 162
- Population Apoptotic (%) [2]: 19.05% and 16.13%
- Population Fragmented Nuclei (%) [2]: 2.43% and 2.16%
- Population Hoechst High Intensity Objects (%) [2]: 0.69% and 0%
- Population Membrane Permeable-Phenotype (%) [2]: 0.88% and 0%
- Population Mitotic Cells (%) [2]: 80.95% and 83.87%
- Population Normal (%) [2]: 99.31% and 100%
- Population Pyknosed Nuclei (%) [2]: 58.33% and 89.21%
- Population Tubulin-Different-Phenotype (%) [2]: 87.61% and 58.33%
- Total Cell Count [2]: 290 and 139
- Population Apoptotic (%) [3]: 16.78% and 26.05%
- Population Fragmented Nuclei (%) [3]: 1.48% and 4.6%
- Population Healthy Nuclei (%) [3]: 67.09% and 27.01%
- Population Hoechst High Intensity Objects (%) [3]: 0%
- Population Membrane Permeable-Phenotype (%) [3]: 2.83% and 2.13%
- Population Mitochondria Different-Phenotype (%) [3]: 27.67% and 38.3%
- Population Mitotic Cells (%) [3]: 83.22% and 73.95%
- Population Normal (%) [3]: 100%
- Population Pyknosed Nuclei (%) [3]: 31.43% and 68.39%
- Population Tubulin-Different-Phenotype (%) [3]: 38.68% and 19.15%
- Total Cell Count [3]: 474 and 174
- Population Apoptotic (%) [4]: 47.8% and 42.62%
- Population Fragmented Nuclei (%) [4]: 3.25% and 4.03%
- Population Hoechst High Intensity Objects (%) [4]: 0.65% and 0%
- Population Membrane Permeable-Phenotype (%) [4]: 0% and 4.76%
- Population Mitochondria Different-Phenotype (%) [4]: 74.82% and 42.86%
- Population Mitotic Cells (%) [4]: 52.2% and 57.38%
- Population Normal (%) [4]: 99.35% and 100%
- Population Pyknosed Nuclei (%) [4]: 51.62% and 81.88%
- Population Tubulin-Different-Phenotype (%) [4]: 100% and 90.48%
- Total Cell Count [4]: 310 and 149
- Population Apoptotic (%) [5]: 11.27% and 26%
- Population Fragmented Nuclei (%) [5]: 1.67% and 1.87%
- Population Healthy Nuclei (%) [5]: 84.35% and 51.4%
- Population Hoechst High Intensity Objects (%) [5]: 0.1% and 0.47%
- Population Membrane Permeable-Phenotype (%) [5]: 6.07% and 4.55%
- Population Mitochondria Different-Phenotype (%) [5]: 35.82% and 54.55%
- Population Mitotic Cells (%) [5]: 88.73% and 74%
- Population Normal (%) [5]: 99.9% and 99.53%
- Population Apoptotic (%) [6]: 55.17% and 79.57%
- Population Fragmented Nuclei (%) [6]: 2.27% and 2.56%
- Population Healthy Nuclei (%) [6]: 64.87% and 37.82%
- Population Hoechst High Intensity Objects (%) [6]: 0.28% and 0%
- Population Membrane Permeable-Phenotype (%) [6]: 1.31% and 1.69%
- Population Mitochondria Different-Phenotype (%) [6]: 97.38% and 91.53%
- Population Mitotic Cells (%) [6]: 44.83% and 20.43%
- Population Normal (%) [6]: 99.72% and 100%
- Population Pyknosed Nuclei (%) [6]: 32.86% and 59.62%
- Population Tubulin-Different-Phenotype (%) [6]: 94.32% and 98.31%
- Total Cell Count [6]: 354 and 156

SMILES: CCC(=O)OCC(=O)[C@@]1(OC(=O)CC)[C@@H](C)C[C@H]2[C@@H]3CCC4=CC(=O)C=C[C@]4(C)[C@@]3(Cl)[C@@H](O)C[C@@]21C [BECLOMETHASONE DIPROPIONATE]
- Population Apoptotic (%) [1]: 43% and 47%
- Population Fragmented Nuclei (%) [1]: 8% and 5%
- Population Healthy Nuclei (%) [1]: 75% and 74%
- Population Hoechst High Intensity Objects (%) [1]: 7% and 4%
- Population Membrane Permeable-Phenotype (%) [1]: 0%
- Population Mitochondria Different-Phenotype (%) [1]: 60% and 75%
- Population Mitotic Cells (%) [1]: 56% and 52%
- Population Normal (%) [1]: 92% and 95%
- Population Pyknosed Nuclei (%) [1]: 15% and 19%
- Population Tubulin-Different-Phenotype (%) [1]: 48% and 42%
- Total Cell Count [1]: 388 and 356
- Population Apoptotic (%) [2]: 60% and 68%
- Population Fragmented Nuclei (%) [2]: 8% and 6%
- Population Healthy Nuclei (%) [2]: 66%
- Population Hoechst High Intensity Objects (%) [2]: 14% and 16%
- Population Membrane Permeable-Phenotype (%) [2]: 0%
- Population Mitochondria Different-Phenotype (%) [2]: 87% and 93%
- Population Mitotic Cells (%) [2]: 39% and 31%
- Population Normal (%) [2]: 85% and 83%
- Population Pyknosed Nuclei (%) [2]: 25% and 27%
- Population Tubulin-Different-Phenotype (%) [2]: 65% and 35%
- Total Cell Count [2]: 236 and 252
- Population Apoptotic (%) [3]: 32% and 43%
- Population Fragmented Nuclei (%) [3]: 7%
- Population Healthy Nuclei (%) [3]: 81%
- Population Hoechst High Intensity Objects (%) [3]: 4% and 5%
- Population Membrane Permeable-Phenotype (%) [3]: 0%
- Population Mitochondria Different-Phenotype (%) [3]: 40% and 52%
- Population Mitotic Cells (%) [3]: 67% and 56%
- Population Normal (%) [3]: 95% and 94%
- Population Pyknosed Nuclei (%) [3]: 11%
- Population Tubulin-Different-Phenotype (%) [3]: 31% and 18%
- Total Cell Count [3]: 507 and 446
- Population Apoptotic (%) [4]: 56% and 62%
- Population Fragmented Nuclei (%) [4]: 13% and 5%
- Population Healthy Nuclei (%) [4]: 65% and 71%
- Population Hoechst High Intensity Objects (%) [4]: 11% and 9%
- Population Membrane Permeable-Phenotype (%) [4]: 0%
- Population Mitochondria Different-Phenotype (%) [4]: 89% and 97%
- Population Mitotic Cells (%) [4]: 44% and 37%
- Population Normal (%) [4]: 88% and 90%
- Population Pyknosed Nuclei (%) [4]: 21% and 23%
- Population Tubulin-Different-Phenotype (%) [4]: 73% and 43%
- Total Cell Count [4]: 270 and 243
- Population Apoptotic (%) [5]: 30% and 31%
- Population Fragmented Nuclei (%) [5]: 11% and 12%
- Population Healthy Nuclei (%) [5]: 78% and 79%
- Population Hoechst High Intensity Objects (%) [5]: 4% and 3%
- Population Membrane Permeable-Phenotype (%) [5]: 0%
- Population Mitochondria Different-Phenotype (%) [5]: 28% and 32%
- Population Mitotic Cells (%) [5]: 69% and 68%
- Population Normal (%) [5]: 95% and 96%
- Population Pyknosed Nuclei (%) [5]: 9% and 8%
- Population Tubulin-Different-Phenotype (%) [5]: 18% and 17%
- Total Cell Count [5]: 742 and 655
- Population Apoptotic (%) [6]: 67% and 65%
- Population Fragmented Nuclei (%) [6]: 14% and 12%
- Population Healthy Nuclei (%) [6]: 72%
- Population Hoechst High Intensity Objects (%) [6]: 5%
- Population Membrane Permeable-Phenotype (%) [6]: 0%
- Population Mitochondria Different-Phenotype (%) [6]: 72% and 90%
- Population Mitotic Cells (%) [6]: 32% and 34%
- Population Normal (%) [6]: 94%
- Population Pyknosed Nuclei (%) [6]: 13% and 15%
- Population Tubulin-Different-Phenotype (%) [6]: 43% and 62%
- Total Cell Count [6]: 347 and 283
